From ChEMBL document CHEMBL4043068, “(±)-Uncarilins A and B, Dimeric Isoechinulin-Type Alkaloids from Uncaria rhynchophylla” (J Nat Prod, 2017)
Active and inactive are the calls of the source. The calls are words filed in the database; no cut-off is given here.

Assays:
Type in all cases: functional, cell-based
[1] = biological target: T1, 5-hydroxytryptamine receptor 1A (Homo sapiens) (UniProt P08908); assay: Agonist activity at human 5HT1A receptor expressed in HEK293 cells incubated for 1 hr by Fluo-8 dye based calcium assay
T1 sequence (whole entry): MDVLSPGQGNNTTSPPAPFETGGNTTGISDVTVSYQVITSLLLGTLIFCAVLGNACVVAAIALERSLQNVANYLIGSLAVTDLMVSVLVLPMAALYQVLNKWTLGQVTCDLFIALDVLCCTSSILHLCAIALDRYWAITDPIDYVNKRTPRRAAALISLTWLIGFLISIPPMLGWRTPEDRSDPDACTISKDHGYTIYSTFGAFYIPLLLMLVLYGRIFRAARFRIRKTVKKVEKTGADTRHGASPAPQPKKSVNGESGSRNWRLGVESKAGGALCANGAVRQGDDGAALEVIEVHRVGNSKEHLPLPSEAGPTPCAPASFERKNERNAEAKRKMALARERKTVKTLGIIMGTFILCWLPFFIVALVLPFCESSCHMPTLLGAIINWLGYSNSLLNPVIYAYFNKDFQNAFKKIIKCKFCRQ
In short: (§1)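 HEK293 cells stably expressing the human receptor, kept in DMEM with 10% FBS, seeded at 4 × 10^4 cells/well on Matrigel-coated plates and incubated overnight (5% CO2, 37 °C). Fluo-8 wash-free calcium dye loaded for 1 h at 37 °C. Samples in Hank's balanced salt solution, tested at 0.25 mM. Calcium fluorescence read on a FlexStation3 plate reader.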

[2] = biological target: T2, 5-hydroxytryptamine receptor 2C (Homo sapiens) (UniProt P28335); assay: Agonist activity at human 5HT2C receptor expressed in HEK293 cells incubated for 1 hr by Fluo-8 dye based calcium assay; in short: as §1
T2 sequence (whole entry): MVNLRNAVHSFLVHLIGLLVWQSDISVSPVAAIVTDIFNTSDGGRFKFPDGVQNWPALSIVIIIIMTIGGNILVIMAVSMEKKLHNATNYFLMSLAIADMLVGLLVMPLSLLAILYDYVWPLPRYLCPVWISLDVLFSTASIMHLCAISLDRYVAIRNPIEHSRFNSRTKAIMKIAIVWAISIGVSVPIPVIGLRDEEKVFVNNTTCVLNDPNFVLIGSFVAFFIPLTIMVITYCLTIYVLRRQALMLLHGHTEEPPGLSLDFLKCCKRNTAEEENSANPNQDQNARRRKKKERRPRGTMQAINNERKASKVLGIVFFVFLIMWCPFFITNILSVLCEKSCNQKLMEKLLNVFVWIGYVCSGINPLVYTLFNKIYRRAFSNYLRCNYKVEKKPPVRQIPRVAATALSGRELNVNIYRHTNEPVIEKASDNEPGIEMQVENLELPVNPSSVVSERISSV

[3] = biological target: Melatonin receptor type 1A (Homo sapiens) (UniProt P48039); assay: Agonist activity at human MT1 receptor expressed in HEK293 cells incubated for 1 hr by Fluo-8 dye based calcium assay; in short: as §1
[4] = biological target: T3, Melatonin receptor type 1B (Homo sapiens) (UniProt P49286); assay: Agonist activity at human MT2 receptor expressed in HEK293 cells incubated for 1 hr by Fluo-8 dye based calcium assay; in short: as §1
T3 sequence (whole entry): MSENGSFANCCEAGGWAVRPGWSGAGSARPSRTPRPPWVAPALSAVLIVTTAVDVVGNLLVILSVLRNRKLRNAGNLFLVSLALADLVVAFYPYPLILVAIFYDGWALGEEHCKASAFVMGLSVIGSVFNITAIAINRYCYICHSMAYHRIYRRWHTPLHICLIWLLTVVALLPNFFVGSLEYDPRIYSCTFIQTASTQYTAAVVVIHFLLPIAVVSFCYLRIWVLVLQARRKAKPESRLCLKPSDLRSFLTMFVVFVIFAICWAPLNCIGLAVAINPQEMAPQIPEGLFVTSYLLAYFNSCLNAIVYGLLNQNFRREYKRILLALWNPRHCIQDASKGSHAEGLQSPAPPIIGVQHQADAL

Chain of Melatonin receptor type 1A (Homo sapiens) (P48039 whole entry): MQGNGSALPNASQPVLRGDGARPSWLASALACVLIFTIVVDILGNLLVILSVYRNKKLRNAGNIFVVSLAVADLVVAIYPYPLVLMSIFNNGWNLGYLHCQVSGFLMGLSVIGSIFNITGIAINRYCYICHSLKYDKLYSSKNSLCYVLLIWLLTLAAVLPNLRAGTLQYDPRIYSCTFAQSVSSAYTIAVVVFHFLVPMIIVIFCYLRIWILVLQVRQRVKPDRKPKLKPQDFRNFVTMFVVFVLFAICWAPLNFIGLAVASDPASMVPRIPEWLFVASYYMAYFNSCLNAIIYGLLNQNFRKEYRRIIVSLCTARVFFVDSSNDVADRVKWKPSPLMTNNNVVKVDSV

SMILES | Activity [1] | Activity [2] | Activity [3] | Activity [4]
C=CC(C)(C)c1[nH]c2ccccc2c1[C@@H]1[C@@H](c2c(C(C)(C)C=C)[nH]c3ccccc23)[C@@]2(NC(=O)[C@@H](C)NC2=O)[C@]12NC(=O)[C@@H](C)NC2=O | inactive | inactive | Active | Active
C=CC(C)(C)c1[nH]c2ccccc2c1[C@H]1[C@H](c2c(C(C)(C)C=C)[nH]c3ccccc23)[C@]2(NC(=O)[C@H](C)NC2=O)[C@@]12NC(=O)[C@H](C)NC2=O | inactive | inactive | Active | Active
C=CC(C)(C)c1[nH]c2ccccc2c1[C@H]1[C@H](c2c(C(C)(C)C=C)[nH]c3ccccc23)[C@]2(NC(=O)[C@@H](C)NC2=O)[C@@]12NC(=O)[C@@H](C)NC2=O | inactive | inactive | 11.3% | 52.4%
C=CC(C)(C)c1[nH]c2ccccc2c1[C@@H]1[C@@H](c2c(C(C)(C)C=C)[nH]c3ccccc23)[C@@]2(NC(=O)[C@H](C)NC2=O)[C@]12NC(=O)[C@H](C)NC2=O | inactive | inactive | Active | Active
